{"data": "Results from different studies", "Nos2": "Nitric oxide synthase, inducible (Nos2, Mus musculus, UniProt P29477)", "STK38": "Serine/threonine-protein kinase 38 (STK38, Homo sapiens, UniProt Q15208)", "note": "Each line is one published result; the experiments were not run side by side."}
{"Structure (SMILES)": "c1ccc(C(NCCNC(c2ccccc2)c2ccccc2)c2ccccc2)cc1", "target": "Nos2", "observed": "enzyme activity", "mode": "inhibitor", "tested at": "10 µM", "endpoint": "inhibition", "value": "3%"}
{"Structure (SMILES)": "Nc1ncc(-c2nc(N3CCOCC3)nc(N3CCOCC3)n2)c(C(F)F)n1", "target": "Proto-oncogene tyrosine-protein kinase receptor Ret (RET, Homo sapiens, UniProt P07949, M918T)", "observed": "binding", "technique": "competition with immobilised ligand", "tested at": "10 µM", "endpoint": "remaining binding", "value": "78%"}
{"Structure (SMILES)": "COc1cc(Nc2ncc(F)c(Nc3ccc4c(n3)NC(=O)C(C)(C)O4)n2)cc(OC)c1OC", "target": "Citron Rho-interacting kinase (CIT, Homo sapiens, UniProt O14578)", "observed": "binding", "tested at": "10 µM", "endpoint": "inhibition", "value": "99%"}
{"Structure (SMILES)": "Cc1nn(C)cc1-c1nc2c(N3CCN(Cc4ccc(Cl)cc4)CC3)c(Cl)cnc2[nH]1", "target": "STK38", "observed": "binding", "technique": "competition with immobilised ligand", "tested at": "1 µM", "endpoint": "remaining binding", "value": "86%"}
{"Structure (SMILES)": "C[C@H](C(=O)N[C@H]1COc2ccccc2[C@@H]1S(C)(=O)=O)c1ccc(F)cc1", "target": "Nos2", "observed": "enzyme activity", "mode": "inhibitor", "tested at": "10 µM", "endpoint": "inhibition", "value": "3%"}
{"Structure (SMILES)": "Cc1sc2c(c1C)C(c1ccc(Cl)cc1)=N[C@@H](CC(=O)OC(C)(C)C)c1nnc(C)n1-2", "target": "Stimulator of interferon genes protein (STING1, Homo sapiens, UniProt Q86WV6, H232R)", "observed": "thermal stability", "technique": "DSF", "tested at": "50 µM", "endpoint": "ΔTm", "value": "-0.5 °C"}
{"Structure (SMILES)": "COc1ncccc1-c1cnn2ccc(N3CCN(C(=O)OC(C)C)CC3)nc12", "target": "STK38", "observed": "binding", "technique": "competition with immobilised ligand", "tested at": "1 µM", "endpoint": "remaining binding", "value": "84%"}
{"Structure (SMILES)": "C#Cc1n[nH]c2c(-c3cn(C(C)c4ccccn4)c(=O)[nH]c3=O)cc(F)cc12 (centres unmarked)", "target": "Proto-oncogene tyrosine-protein kinase receptor Ret (RET, Homo sapiens, UniProt P07949, V804L)", "observed": "enzyme activity", "mode": "inhibitor", "tested at": "1 µM", "endpoint": "inhibition", "value": "4.9%"}
